From ChEMBL document CHEMBL1147848, “1-(5-Carboxy- and 5-carbamoylindol-1-yl)propan-2-ones as inhibitors of human cytosolic phospholipase A2alpha: bioisosteric replacement of the carboxylic acid and carboxamide moiety” (Bioorg Med Chem, 2007) come the findings set out here.

Test [1] has as its target T1, Cytosolic phospholipase A2 (Homo sapiens, UniProt P47712).
T1 sequence (P47712 whole entry): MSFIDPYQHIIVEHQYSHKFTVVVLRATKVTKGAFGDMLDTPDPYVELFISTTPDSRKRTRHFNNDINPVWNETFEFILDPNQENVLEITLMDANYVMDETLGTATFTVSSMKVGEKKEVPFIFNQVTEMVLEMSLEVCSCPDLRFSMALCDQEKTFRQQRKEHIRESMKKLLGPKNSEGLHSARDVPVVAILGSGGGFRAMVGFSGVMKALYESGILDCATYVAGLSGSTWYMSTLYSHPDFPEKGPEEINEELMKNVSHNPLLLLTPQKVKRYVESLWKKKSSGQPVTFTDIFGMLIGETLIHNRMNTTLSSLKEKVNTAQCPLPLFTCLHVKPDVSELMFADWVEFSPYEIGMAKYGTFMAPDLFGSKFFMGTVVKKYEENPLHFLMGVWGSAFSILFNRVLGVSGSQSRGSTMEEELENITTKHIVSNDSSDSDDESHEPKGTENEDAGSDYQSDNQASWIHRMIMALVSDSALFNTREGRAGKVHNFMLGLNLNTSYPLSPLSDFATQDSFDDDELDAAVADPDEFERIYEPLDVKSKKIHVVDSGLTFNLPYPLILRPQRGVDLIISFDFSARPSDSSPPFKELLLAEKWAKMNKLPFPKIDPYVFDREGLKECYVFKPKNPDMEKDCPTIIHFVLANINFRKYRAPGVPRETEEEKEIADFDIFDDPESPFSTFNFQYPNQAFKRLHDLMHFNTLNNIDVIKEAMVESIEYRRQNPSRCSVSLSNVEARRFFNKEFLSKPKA
Nature of the test: Inhibition of human platelet cPLA2-alpha assessed as arachidonic acid release by vesicle assay. In outline: (§1)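 cPLA2α isolated from human platelets. Highest test concentration 10 µM, kept low to limit inhibitor mole fraction in the interface. Incubated 60 min. Released arachidonic acid is cleaned up by solid-phase extraction, then quantified by reversed-phase HPLC with UV detection at 200 nm.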

The target of test [2] is T2, Cytosolic phospholipase A2 (Homo sapiens) (UniProt P47712).
T2 sequence (whole entry): T1 sequence (P47712 whole entry)
Nature of the test: Inhibition of human platelet cPLA2-alpha assessed as arachidonic acid release at 10 uM by vesicle assay. In outline:
as §1

The source made the active and inactive calls. No cut-off for these calls is given here.

The term IC50 denotes the concentration that gives 50% inhibition. The term inhibition denotes the relative decrease from the control value, in per cent.

As for `CCCCCCCCc1ccc(OCC(=O)Cn2cc(C(=O)OC)c3cc(C(=O)O)ccc32)cc1`, in test [1], the IC50 worked out at 5 nM.

Regarding `CCCCCCCCc1ccc(OCC(=O)Cn2ccc3cc(S(=O)(=O)NC)ccc32)cc1`, the IC50 in test [1] turned out to be 310 nM.

As for `CCCCCCCCc1ccc(OCC(=O)Cn2ccc3cc(-c4nnn[nH]4)ccc32)cc1`, the IC50 in test [1] was 1100 nM.

Regarding `CCCCCCCCc1ccc(OCC(=O)Cn2ccc3cc(/C=C4\SC(=O)NC4=O)ccc32)cc1`, the inhibition in test [2] worked out at 29%.

Regarding `CCCCCCCCc1ccc(OCC(=O)Cn2ccc3cc(C(=O)N4CCOCC4)ccc32)cc1`, the IC50 in test [1] stood at 500 nM.

`CCCCCCCCc1ccc(OCC(=O)Cn2ccc3cc(S(=O)(=O)N(C)C)ccc32)cc1`: in test [1], the IC50 came to 500 nM.

As to `CCCCCCCCc1ccc(OCC(=O)Cn2ccc3cc(C(=O)NC)ccc32)cc1`, the IC50 in test [1] is 370 nM.

With `CCCCCCCCc1ccc(OCC(=O)Cn2ccc3cc(C(=O)N(C)C)ccc32)cc1`, the IC50 in test [1] was determined as 840 nM.

`CCCCCCCCc1ccc(OCC(=O)Cn2ccc3cc(S(N)(=O)=O)ccc32)cc1`: the IC50 in test [1] came to 390 nM.

Take `CCCCCCCCc1ccc(OCC(=O)Cn2ccc3cc(-c4nc(CC)no4)ccc32)cc1`: in test [2], the result was inactive.

`CCCCCCCCc1ccc(OCC(=O)Cn2ccc3cc(-c4noc(=O)[nH]4)ccc32)cc1`: the IC50 in test [1] came out at 3500 nM.

Regarding `CCCCCCCCc1ccc(OCC(=O)Cn2ccc3cc(-c4nc(Cc5ccccc5)no4)ccc32)cc1`, the result in test [2] was inactive.

As for `CCCCC/C=C\C/C=C\C/C=C\C/C=C\CCCC(=O)C(F)(F)F` [ARACHIDONYL TRIFLUOROMETHYLKETONE], in test [1], the IC50 stood at 2300 nM.
